Reference: ChEMBL document CHEMBL1121469, “Synthesis and biochemical screening of phenylselenium-substituted steroid hormones” (J Med Chem, 1980)

Columns and labels:
[1] = molecular target: T1, Mineralocorticoid receptor (Rattus norvegicus) (UniProt P22199); assay: Relative binding affinity for mineralocorticoid receptor of rat kidney homogenates, displacement of [3H]aldosterone over 30 min at 25 degree C
T1 sequence (whole entry): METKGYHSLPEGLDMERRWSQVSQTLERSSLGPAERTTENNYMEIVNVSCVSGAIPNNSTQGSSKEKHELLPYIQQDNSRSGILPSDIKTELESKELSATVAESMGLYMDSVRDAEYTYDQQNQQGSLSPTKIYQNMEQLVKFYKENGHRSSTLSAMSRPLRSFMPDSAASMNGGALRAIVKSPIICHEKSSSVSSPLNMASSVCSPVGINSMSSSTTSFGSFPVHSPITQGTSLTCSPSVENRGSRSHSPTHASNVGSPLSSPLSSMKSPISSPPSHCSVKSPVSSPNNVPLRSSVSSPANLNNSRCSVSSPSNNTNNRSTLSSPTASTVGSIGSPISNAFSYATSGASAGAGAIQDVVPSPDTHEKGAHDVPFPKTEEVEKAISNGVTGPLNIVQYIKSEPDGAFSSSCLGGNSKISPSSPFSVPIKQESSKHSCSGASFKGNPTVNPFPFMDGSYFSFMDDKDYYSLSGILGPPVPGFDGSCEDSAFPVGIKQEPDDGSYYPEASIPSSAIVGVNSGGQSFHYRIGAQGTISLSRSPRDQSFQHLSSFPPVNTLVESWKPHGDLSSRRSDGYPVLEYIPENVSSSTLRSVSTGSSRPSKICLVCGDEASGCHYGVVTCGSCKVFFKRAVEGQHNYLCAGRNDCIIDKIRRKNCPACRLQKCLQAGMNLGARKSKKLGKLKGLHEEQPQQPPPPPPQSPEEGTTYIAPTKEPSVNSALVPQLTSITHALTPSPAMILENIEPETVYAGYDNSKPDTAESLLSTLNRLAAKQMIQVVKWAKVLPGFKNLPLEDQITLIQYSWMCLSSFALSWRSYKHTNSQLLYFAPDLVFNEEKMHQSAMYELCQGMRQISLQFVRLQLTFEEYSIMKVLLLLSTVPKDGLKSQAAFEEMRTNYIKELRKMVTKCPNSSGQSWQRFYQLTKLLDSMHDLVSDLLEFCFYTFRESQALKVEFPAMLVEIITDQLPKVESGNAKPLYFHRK
Outline: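 Perfused kidneys from adrenalectomized (4–7 days) male Sprague–Dawley rats homogenised 1/3 in Krebs-Ringer phosphate buffer. Homogenate incubated with 2.5 nM [3H]aldosterone for 30 min at 25 °C with 0–2500 nM competitor, then centrifuged at 800g for 10 min at 0 °C. Bound ligand measured by dextran-charcoal. RBA relative to aldosterone = 100.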

[2] = molecular target: T2, Progesterone receptor (Oryctolagus cuniculus) (UniProt P06186); assay: Relative binding affinity for Progesterone receptor of rabbit uterus cytosol, displacement of [3H]R5020 over 24 hr at 0C
T2 sequence (whole entry): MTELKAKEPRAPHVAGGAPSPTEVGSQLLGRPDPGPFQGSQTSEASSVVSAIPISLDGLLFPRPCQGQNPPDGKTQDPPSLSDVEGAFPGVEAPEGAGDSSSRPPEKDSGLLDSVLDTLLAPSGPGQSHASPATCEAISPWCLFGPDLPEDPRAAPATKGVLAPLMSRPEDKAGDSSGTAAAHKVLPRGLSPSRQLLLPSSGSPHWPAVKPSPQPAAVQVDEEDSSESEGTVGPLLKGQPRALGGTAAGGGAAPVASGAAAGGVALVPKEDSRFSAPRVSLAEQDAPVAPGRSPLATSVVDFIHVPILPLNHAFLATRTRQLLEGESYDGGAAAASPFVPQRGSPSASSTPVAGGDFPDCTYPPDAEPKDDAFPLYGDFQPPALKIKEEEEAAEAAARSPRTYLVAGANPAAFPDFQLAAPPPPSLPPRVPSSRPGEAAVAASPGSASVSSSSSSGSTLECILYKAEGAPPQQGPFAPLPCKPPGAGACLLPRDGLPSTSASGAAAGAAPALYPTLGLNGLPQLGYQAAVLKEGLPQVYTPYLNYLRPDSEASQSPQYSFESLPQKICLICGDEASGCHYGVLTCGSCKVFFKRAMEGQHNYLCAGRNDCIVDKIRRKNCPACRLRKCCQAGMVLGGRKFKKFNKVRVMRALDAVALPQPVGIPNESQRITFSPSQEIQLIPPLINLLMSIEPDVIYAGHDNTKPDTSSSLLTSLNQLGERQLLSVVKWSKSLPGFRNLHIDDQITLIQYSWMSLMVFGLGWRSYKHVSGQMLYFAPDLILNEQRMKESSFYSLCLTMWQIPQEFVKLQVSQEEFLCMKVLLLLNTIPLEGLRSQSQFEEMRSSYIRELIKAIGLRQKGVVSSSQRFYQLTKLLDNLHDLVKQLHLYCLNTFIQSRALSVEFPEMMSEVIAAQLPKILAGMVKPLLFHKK
Outline: (§1)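 Uteri from estrogen-primed female New Zealand rabbits (1 kg, 50–55 days old) homogenised 1/50 in 10 mM Tris-HCl pH 7.4, 0.25 M sucrose. Cytosol spun at 105000g for 60 min at 4 °C, then incubated with 2.5 nM [3H]R 5020 for 24 h at 0 °C with 0–2500 nM competitor. Bound ligand taken by dextran-charcoal. RBA taken relative to progesterone.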

[3] = molecular target: T3, Estrogen receptor (Mus musculus) (UniProt O08537+P19785); assay: Relative binding affinity for Estrogen receptor of mouse uterus cytosol, displacement of [3H]estradiol over 2 hr at 0C; assay type: protein assay
Outline: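 Cytosol from uteri of 18-day-old female Swiss mice (homogenised 1/50 w/v), incubated with 5 nM [3H]estradiol for 2 h at 0 °C with 0–2500 nM unlabeled competitor. Bound ligand separated by dextran-coated charcoal, 10 min at 0–4 °C, then centrifuged at 800g. RBA = (50%-displacing concentration of unlabeled estradiol / that of competitor) × 100. Mean of ≥3 experiments or 2 concordant.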

[4] = molecular target: T4, Androgen receptor (Rattus norvegicus) (UniProt P15207); assay: Relative binding affinity for androgen receptor of rat prostate cytosol, displacement of [3H]R-1881 over 2 hr at 0C
T4 sequence (whole entry): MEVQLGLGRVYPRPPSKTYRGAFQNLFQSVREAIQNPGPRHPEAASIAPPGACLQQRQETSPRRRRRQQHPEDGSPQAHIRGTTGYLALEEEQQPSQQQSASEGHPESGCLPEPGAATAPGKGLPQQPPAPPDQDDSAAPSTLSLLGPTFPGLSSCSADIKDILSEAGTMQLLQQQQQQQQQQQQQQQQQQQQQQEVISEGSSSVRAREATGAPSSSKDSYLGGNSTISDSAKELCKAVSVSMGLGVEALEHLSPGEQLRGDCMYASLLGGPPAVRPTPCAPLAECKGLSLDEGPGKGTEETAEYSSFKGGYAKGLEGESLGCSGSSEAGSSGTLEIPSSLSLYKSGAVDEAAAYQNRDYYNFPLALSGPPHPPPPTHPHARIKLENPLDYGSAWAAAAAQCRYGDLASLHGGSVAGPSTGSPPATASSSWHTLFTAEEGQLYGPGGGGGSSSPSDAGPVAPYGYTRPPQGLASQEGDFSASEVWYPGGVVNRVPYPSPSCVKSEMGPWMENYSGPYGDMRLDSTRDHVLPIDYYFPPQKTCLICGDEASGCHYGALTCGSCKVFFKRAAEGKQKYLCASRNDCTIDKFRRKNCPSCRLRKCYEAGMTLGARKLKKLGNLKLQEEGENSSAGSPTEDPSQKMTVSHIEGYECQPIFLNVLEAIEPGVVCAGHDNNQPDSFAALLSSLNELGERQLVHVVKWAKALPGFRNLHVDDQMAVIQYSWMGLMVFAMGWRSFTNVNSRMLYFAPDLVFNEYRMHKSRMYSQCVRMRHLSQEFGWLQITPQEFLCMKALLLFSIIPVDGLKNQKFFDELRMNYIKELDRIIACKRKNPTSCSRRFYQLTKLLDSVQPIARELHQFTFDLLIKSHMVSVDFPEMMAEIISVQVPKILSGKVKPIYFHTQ
Outline: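 Prostate from male Sprague–Dawley rats (140–160 g) castrated 24 h earlier, homogenised 1/5 w/v. Cytosol incubated with 2.5 nM [3H]R 1881 for 2 h at 0 °C with 0–2500 nM competitor. […] by dextran-coated charcoal (10 min, 0–4 °C; 800g). RBA is the ratio of 50%-displacing concentrations × 100, relative to testosterone.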

[5] = molecular target: T5, Glucocorticoid receptor (Rattus norvegicus) (UniProt P06536); assay: Relative binding affinity for glucocorticoid receptor of rat liver cytosol, displacement of [3H]dexamethasone over 4 hr at 0C
T5 sequence (whole entry): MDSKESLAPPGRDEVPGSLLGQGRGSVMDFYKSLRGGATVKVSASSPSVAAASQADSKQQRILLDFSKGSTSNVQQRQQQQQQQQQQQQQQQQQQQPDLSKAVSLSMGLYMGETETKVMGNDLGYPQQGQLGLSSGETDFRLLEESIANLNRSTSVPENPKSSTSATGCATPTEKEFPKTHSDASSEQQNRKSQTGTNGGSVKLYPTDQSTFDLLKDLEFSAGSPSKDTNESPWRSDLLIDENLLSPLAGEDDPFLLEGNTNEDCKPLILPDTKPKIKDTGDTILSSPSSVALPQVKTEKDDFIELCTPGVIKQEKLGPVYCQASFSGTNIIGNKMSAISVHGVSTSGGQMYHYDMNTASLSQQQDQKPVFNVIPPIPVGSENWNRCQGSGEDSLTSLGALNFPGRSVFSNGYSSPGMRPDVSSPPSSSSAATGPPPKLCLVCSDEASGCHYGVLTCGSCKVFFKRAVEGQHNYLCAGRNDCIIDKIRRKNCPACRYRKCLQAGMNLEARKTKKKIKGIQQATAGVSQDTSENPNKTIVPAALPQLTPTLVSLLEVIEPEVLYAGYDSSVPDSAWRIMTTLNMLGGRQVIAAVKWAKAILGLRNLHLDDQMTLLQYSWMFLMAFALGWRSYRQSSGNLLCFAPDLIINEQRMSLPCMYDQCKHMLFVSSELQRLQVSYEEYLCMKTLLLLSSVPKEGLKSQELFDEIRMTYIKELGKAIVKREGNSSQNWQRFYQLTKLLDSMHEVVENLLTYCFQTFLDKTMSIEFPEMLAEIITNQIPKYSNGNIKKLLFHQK
Outline: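 Rats (male Sprague–Dawley, 140–160 g) adrenalectomized 4–7 days earlier. Perfused liver homogenised 1/10 in Tris-sucrose buffer and spun at 105000g for 60 min at 4 °C. Cytosol incubated with 5 nM [3H]dexamethasone for 4 h at 0 °C with 0–2500 nM competitor. Dextran-charcoal separation used. RBA relative to dexamethasone = 100.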

[6] = molecular target: T5, Glucocorticoid receptor (Rattus norvegicus)
[7] = molecular target: T3, Estrogen receptor (Mus musculus); assay: Binding affinity to Steroid Hormone Receptor was determined using [6,7-3H]estradiol as radioligand; assay type: protein assay; conditions: tested as the 3H-labelled form
Outline: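 Uteri came from 18-day-old female Swiss mice and were homogenized 1/50 (w/v). Uterine cytosol was labeled with 5 nM [3H]estradiol for 2 h at 0 °C with 0–2500 nM competing steroid. Bound radioactivity was measured after dextran-coated charcoal treatment and an 800g centrifugation. The 50%-inhibition concentrations gave RBA × 100 relative to estradiol (100). Results are means of ≥3 or two experiments.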

[8] = molecular target: T2, Progesterone receptor (Oryctolagus cuniculus); assay: Binding affinity to Steroid Hormone Receptor was determined using [6,7-3H]R5020 as radioligand; outline: as §1
[9] = molecular target: T4, Androgen receptor (Rattus norvegicus); assay: Binding affinity to Steroid Hormone Receptor was determined using [6,7-3H] R 1881 as radioligand; conditions: tested as the 3H-labelled form
Outline: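 Prostate was taken from male Sprague–Dawley rats (140–160 g) castrated 24 h before and homogenized 1/5 (w/v). Cytosol was incubated with 2.5 nM [3H]R 1881 for 2 h at 0 °C with 0–2500 nM unlabeled competitor. Free ligand was removed with DCC (0.625% dextran–1.25% charcoal, 10 min, 0–4 °C, 800g spin). RBA is relative to testosterone = 100. Values are means of ≥3 experiments (SEM) or of two.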

[10] = molecular target: T1, Mineralocorticoid receptor (Rattus norvegicus); assay: Binding affinity to Steroid Hormone Receptor was determined using [1,2-3 H]aldosterone as radioligand
Outline: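 Rats were male Sprague–Dawley, 140–160 g, adrenalectomized 4–7 days. Perfused kidney was homogenized 1/3 (w/v) in Krebs-Ringer phosphate buffer. Homogenate was incubated with 2.5 nM [3H]aldosterone for 30 min at 25 °C with 0–2500 nM competitor, then spun at 800g for 10 min at 0 °C. Bound ligand was separated by dextran-coated charcoal. RBA = 100 × ratio of the 50%-displacing concentrations, with aldosterone set at 100.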

T3 sequence (O08537 whole entry, looked up): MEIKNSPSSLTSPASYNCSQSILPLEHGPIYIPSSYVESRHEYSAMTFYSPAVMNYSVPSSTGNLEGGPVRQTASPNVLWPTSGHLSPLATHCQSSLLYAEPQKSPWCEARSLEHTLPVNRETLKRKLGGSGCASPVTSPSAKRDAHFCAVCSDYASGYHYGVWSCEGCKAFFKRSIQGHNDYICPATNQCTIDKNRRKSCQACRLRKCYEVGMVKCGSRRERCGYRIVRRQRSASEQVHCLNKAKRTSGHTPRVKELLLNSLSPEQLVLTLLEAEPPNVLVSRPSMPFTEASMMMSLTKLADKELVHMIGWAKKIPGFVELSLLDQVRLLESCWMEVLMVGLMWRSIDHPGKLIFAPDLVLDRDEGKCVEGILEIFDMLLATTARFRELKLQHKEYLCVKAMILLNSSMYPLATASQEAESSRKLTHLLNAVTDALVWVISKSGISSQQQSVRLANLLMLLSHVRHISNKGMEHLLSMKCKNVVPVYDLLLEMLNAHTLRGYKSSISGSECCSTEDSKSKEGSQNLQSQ
T3 sequence (P19785 whole entry, looked up): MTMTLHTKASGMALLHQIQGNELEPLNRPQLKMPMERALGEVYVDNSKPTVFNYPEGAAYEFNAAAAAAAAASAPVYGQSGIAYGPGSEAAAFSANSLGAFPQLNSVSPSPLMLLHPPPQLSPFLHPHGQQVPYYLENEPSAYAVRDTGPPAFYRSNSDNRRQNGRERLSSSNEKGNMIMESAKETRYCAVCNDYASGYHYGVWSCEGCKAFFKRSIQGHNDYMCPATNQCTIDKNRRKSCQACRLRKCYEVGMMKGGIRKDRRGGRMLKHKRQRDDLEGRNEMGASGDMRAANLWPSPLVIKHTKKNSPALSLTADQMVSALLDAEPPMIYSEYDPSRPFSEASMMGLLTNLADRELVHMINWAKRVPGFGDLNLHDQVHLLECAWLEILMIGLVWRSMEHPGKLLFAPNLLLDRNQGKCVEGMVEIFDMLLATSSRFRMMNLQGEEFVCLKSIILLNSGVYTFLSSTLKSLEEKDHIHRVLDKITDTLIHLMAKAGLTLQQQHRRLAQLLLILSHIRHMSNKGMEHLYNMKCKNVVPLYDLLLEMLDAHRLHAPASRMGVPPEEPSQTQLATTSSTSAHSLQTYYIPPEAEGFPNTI

Row | Compound | RBA [1] | RBA [2] | RBA [3] | RBA [4] | RBA [5] | also measured
1 | CC12CCC(=O)C=C1CCC1C2CCC2(C)C1CC[C@@H]2C(=O)C[Se]c1ccccc1 (stereo not given in full) | 2.1 | 59 | < 0.1 | 1.7 | 0.6 | 
2 | CC(=O)[C@@]1([Se]c2ccccc2)CCC2C3CCC4=CC(=O)CCC4(C)C3CCC21C (stereo not given in full) | 0.23 | 2.1 | < 0.1 | < 0.1 | < 0.1 | 
3 | C[C@@H]1C[C@H]2[C@@H]3CCC4=CC(=O)C=C[C@]4(C)[C@@]3(F)[C@@H](O)C[C@]2(C)[C@@]1(O)C(=O)CO |  |  |  |  |  | Specific activity [6]: 26 Ci mM-1
4 | CC12CCC(=O)C=C1CCC1C2CCC2(C)C1C[C@@H]([Se]c1ccccc1)C2O (stereo not given in full) | 0.15 | 0.8 | < 0.1 | 0.33 | 0.23 | 
5 | CCC(=O)[C@@]1(C)CC[C@H]2[C@@H]3CCC4=CC(=O)CCC4=C3CCC21C (stereo not given in full) |  |  |  |  |  | Specific activity [7]: 57 Ci mM-1
6 | C[C@]1(O)CC[C@H]2[C@@H]3CCC4=CC(=O)CCC4=C3C=C[C@@]21C |  |  |  |  |  | Specific activity [8]: 56 Ci mM-1
7 | CC12CCC(=O)C=C1CCC1C2C2CC3(C(O)O2)C(C(=O)CO)CCC13 (stereo not given) |  |  |  |  |  | Specific activity [9]: 53 Ci mM-1
8 | CC12CCC(=O)C=C1CCC1C2CCC2(C)C1C[C@H]([Se]c1ccccc1)C2O (stereo not given in full) | < 0.1 | < 0.1 | < 0.1 | 1.9 | < 0.1 | 
9 | C[C@]12CC[C@@H]3c4ccc(O)cc4CC[C@H]3[C@@H]1CC[C@@H]2O |  |  |  |  |  | Specific activity [10]: 50 Ci mM-1
